According to ChEMBL document CHEMBL1144257, “5-Chloroindoloyl glycine amide inhibitors of glycogen phosphorylase: synthesis, in vitro, in vivo, and X-ray crystallographic characterization” (Bioorg Med Chem Lett, 2005):

How the values were obtained:
SK-HEP1 = assay: Inhibitory concentration against human SK-Hep-1 cells (hepatoma cell line); format: functional, cell-based
How it was run: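 SK-HEP-1 cells carrying pre-labeled ¹⁴C-glycogen, with phosphorylase activated by forskolin. Glycogenolysis is the ¹⁴C-glycogen (dpm) difference between basal and forskolin-treated cells. Inhibition is expressed as percent of forskolin-induced glycogenolysis in DMSO controls. IC50 from a 6-point curve (0.1–30μM), triplicate points, mean of ≥2 independent experiments where repeated.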

[1] = target: T1, Glycogen phosphorylase, liver form (Homo sapiens, UniProt P06737); assay: (§1) Inhibitory concentration against glycogen phosphorylase
T1 sequence (P06737 whole entry): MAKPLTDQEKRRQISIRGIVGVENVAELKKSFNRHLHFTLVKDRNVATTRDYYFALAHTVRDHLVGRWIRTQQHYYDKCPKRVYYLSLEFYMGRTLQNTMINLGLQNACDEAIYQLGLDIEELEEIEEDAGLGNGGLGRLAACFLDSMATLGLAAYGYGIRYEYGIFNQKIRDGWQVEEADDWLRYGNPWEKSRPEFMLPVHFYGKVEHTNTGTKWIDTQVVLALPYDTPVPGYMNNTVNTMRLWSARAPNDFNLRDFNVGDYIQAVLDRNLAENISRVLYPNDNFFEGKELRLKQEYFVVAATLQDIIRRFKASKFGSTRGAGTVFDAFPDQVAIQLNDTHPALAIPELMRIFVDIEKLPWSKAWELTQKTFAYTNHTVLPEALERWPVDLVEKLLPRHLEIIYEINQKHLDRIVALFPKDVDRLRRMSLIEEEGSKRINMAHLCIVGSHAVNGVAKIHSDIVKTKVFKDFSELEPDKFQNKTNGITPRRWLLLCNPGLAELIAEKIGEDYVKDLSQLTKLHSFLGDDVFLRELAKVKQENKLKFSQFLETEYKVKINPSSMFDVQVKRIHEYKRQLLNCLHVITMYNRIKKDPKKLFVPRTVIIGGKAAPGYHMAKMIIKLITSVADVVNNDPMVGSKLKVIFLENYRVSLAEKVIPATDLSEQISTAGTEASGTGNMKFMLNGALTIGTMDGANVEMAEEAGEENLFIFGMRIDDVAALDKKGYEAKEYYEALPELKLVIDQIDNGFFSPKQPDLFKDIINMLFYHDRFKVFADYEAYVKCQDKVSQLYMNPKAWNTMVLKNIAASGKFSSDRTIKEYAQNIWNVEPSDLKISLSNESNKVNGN

Mus musculus [2] = assay: In-vivo minimum effective dose (MED) for reduction of plasma glucose in mouse after 3 hours; format: functional; details: read-out: MED
How it was run: (§2)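 Fed diabetic ob/ob mice, oral dosing in neat PEG400, starting at […] and then at successively lower doses. Plasma glucose measured 3h post-dose. Lowering is expressed as percent decrease versus vehicle-treated controls within the same experiment, with significance by unpaired t-test on group mean glucose. MED is the lowest dose giving reduction.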

Mus musculus [3] = species: Mus musculus; assay: Percentage of glucose lowering after 3h at minimum effective dose in mouse; format: functional; how it was run: as §2
[4] = target: T1, Glycogen phosphorylase, liver form; assay: as §1; remark: listed apart in the source
How it was run: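 Recombinant human liver GPa (50ng), run in the glycogen-synthesis direction at 22°C. Compounds added in 14% DMSO before enzyme. Released phosphate read at 620nm with malachite green/molybdate in HCl after 20min. IC50 from triplicate dose-response curves, mean of ≥3 determinations (≥2 if >500 nM).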

Row | Compound | IC50 (SK-HEP1) | IC50 [1] | IC50 [4] | minimal effective dose (Mus musculus [2]) | Activity (Mus musculus [3])
1 | O=C(NCC(=O)N(CCO)c1ccccc1)c1cc2cc(Cl)ccc2[nH]1 | 270 nM | 120 nM | – | > 10 mg/kg | –
2 | CN(C)C(=O)[C@H](O)[C@H](Cc1ccccc1)NC(=O)c1cc2cc(Cl)ccc2[nH]1 | 1500 nM | – | – | 25 mg/kg | 32%
3 | CN(C(=O)CNC(=O)c1cc2cc(Cl)ccc2[nH]1)C1CCCC1 | 1700 nM | 55 nM | – | 10 mg/kg | 36%
4 | CCCCN(CCO)C(=O)CNC(=O)c1cc2cc(Cl)ccc2[nH]1 | 1000 nM | 120 nM | – | > 10 mg/kg | –
5 | CC(C)(O)CN(C(=O)CNC(=O)c1cc2cc(Cl)ccc2[nH]1)C1CCCC1 | 1400 nM | 150 nM | – | 10 mg/kg | 30%
6 | CC(C)CN(CCO)C(=O)CNC(=O)c1cc2cc(Cl)ccc2[nH]1 | 2500 nM | 180 nM | – | 25 mg/kg | 25%
7 | CN(C(=O)CNC(=O)c1cc2cc(Cl)ccc2[nH]1)C1CCCCC1 | 1400 nM | 150 nM | – | > 10 mg/kg | –
8 | N#CCN(C(=O)CNC(=O)c1cc2cc(Cl)ccc2[nH]1)C1CCCC1 | 680 nM | 30 nM | – | 10 mg/kg | 40%

Now from value to molecule, other results behind:

Row | IC50 (SK-HEP1) | IC50 [1] | IC50 [4] | Compound | minimal effective dose (Mus musculus [2]) | Activity (Mus musculus [3])
9 | 3800 nM | 230 nM | – | O=C(NCC(=O)N(CCOCCO)C1CCCC1)c1cc2cc(Cl)ccc2[nH]1 | > 10 mg/kg | –
10 | 1400 nM | 250 nM | – | O=C(NCC(=O)N(CCO)C1CCOCC1)c1cc2cc(Cl)ccc2[nH]1 | 5 mg/kg | 27%
11 | 140 nM | 57 nM | – | O=C(NCC(=O)N(CCO)C1CCCC1)c1cc2cc(Cl)ccc2[nH]1 | 5 mg/kg | 25%
12 | 2000 nM | 130 nM | – | O=C(NCC(=O)N(CCO)C1CCC1)c1cc2cc(Cl)ccc2[nH]1 | 25 mg/kg | 30%
13 | – | – | 1400 nM | O=C(NCC(=O)N(CCOc1ccccc1)C1CCCC1)c1cc2cc(Cl)ccc2[nH]1 | – | –
14 | 710 nM | 99 nM | – | O=C(NCC(=O)N(CCO)C1CCCCC1)c1cc2cc(Cl)ccc2[nH]1 | > 10 mg/kg | –
